PubChem BioAssay AID1442 (PCMD, 2008)
Calls of active or inactive are those of the source.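 How the source made its calls: active means maximum enhancement above 22% with a fitted EC50 greater than zero; inactive means the rest.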

Tested on: not listed separately
Experiment: compounds raising luminescence in mutant MDM2 cells – cell-based, luciferase luminescence, dose response (AID 1442)
Settings: mutant MDM2 reporter cells, luciferase luminescence enhancement, 2 h; active compounds read high
In short: (§1)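 Test system: MDM2-luciferase fusion reporter cells; times: 2 h compound exposure, 37 °C; measured by: luminescence; evaluation: blank-corrected % enhancement vs untreated cells; control set: cells without compound as reference, wells for blank correction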

Which maximum enhancement does the source give for `O=C1C(Cl)=C(N2CCCCC2)C(=O)C(Cl)=C1c1cnc(N2CCCCC2)s1` here?
The maximum enhancement was 16.3% (inactive).

With `COc1ccccc1-c1cc(SC)c(C#N)c(=O)o1` as the molecule, how does the maximum enhancement read?
Its maximum enhancement is 18% (inactive).

With `Cc1ccc(C=C2C(Cl)=C(Cl)C(Cl)=C2Cl)cc1` as the molecule, how does the maximum enhancement read?
Its maximum enhancement is 10.2% (inactive).

Which maximum enhancement does the source give for `CCN(CC)c1ccc(/C=C2/C(=O)c3ccc(C(=O)O)cc3C2=O)cc1` here?
Its maximum enhancement is 15.6% (inactive).

Tested on: mutant MDM2 reporter cells, luciferase luminescence enhancement, 2 h
Experiment: as above
Settings: not given
In short: as §1

For `COc1cc(/C=C2\COC/C(=C\c3cc(OC)c(OC)c(OC)c3)C2=O)cc(OC)c1OC`, which EC50 is on record?
The EC50 was 648 µM.

With `C=CCSc1nc2ccccc2n1C(=O)/C=C/c1cc(OC)c(OC)c(OC)c1` as the molecule, how does the EC50 read?
The EC50 was 1.16 µM.

With `COc1ccc(NC(=O)/C(Cl)=C(/Cl)S(=O)Cc2ccc(C)cc2)cn1` (configuration not stated) as the molecule, how does the EC50 read?
Its EC50 is 0.84 µM.

Which EC50 does the source give for `O=C(Cn1ncc(Cl)c(Cl)c1=O)NCC1CCCCC1` here?
The EC50 was 2.08 µM.

For `CC1=NN(c2cccc(C(=O)O)c2)C(=O)/C1=C\C=C/c1ccccc1`, which EC50 is on record?
The EC50 was 92.9 µM.

For `COC(=O)CSC1=C(C#N)C(=O)NC(c2ccccc2)S1` (configuration not stated), which EC50 is on record?
The EC50 was 4.1 µM.

With `CCOC(=O)/C=C/C(=O)Nc1ccccc1-c1ccccc1NC(=O)/C=C/C(=O)OCC` as the molecule, how does the EC50 read?
Its EC50 is 1320 µM.

With `CCN1C/C(=C/c2ccc(OC)c(O)c2)C(=O)/C(=C/c2ccc(OC)c(O)c2)C1` as the molecule, how does the EC50 read?
The EC50 was 888 µM.

Which EC50 does the source give for `C=CS(=O)(=O)c1ccc(Oc2ccc(S(=O)(=O)C=C)cc2)cc1` here?
Its EC50 is 1.5 µM.

Which EC50 does the source give for `O=C(/C=C/c1cccc([N+](=O)[O-])c1)n1cnc2ccccc21` here?
Its EC50 is 1.72 µM.

With `CCSc1nc2ccccc2n1C(=O)/C=C/c1ccc(OC)c(OC)c1` as the molecule, how does the EC50 read?
Its EC50 is 1.13 µM.

Which EC50 does the source give for `Cc1cc(C)nc(S/C=C/C(=O)c2ccccc2)n1` here?
The EC50 was 0.79 µM.

For `CC(NC(=O)Cn1ncc(Cl)c(Cl)c1=O)C12CC3CC(CC(C3)C1)C2` (configuration not stated), which EC50 is on record?
The EC50 was 41.6 µM.

For `CC(C)CC(=O)/C=C/n1c(=S)oc2ccccc21`, which EC50 is on record?
The EC50 was 4.79 µM.

With `O=C(/C=C/c1cccnc1)/C=C/c1cccnc1` as the molecule, how does the EC50 read?
The EC50 was 0.58 µM.

Which EC50 does the source give for `CCSc1nc2ccccc2n1C(=O)/C=C\c1ccc(OC)c(OC)c1` here?
Its EC50 is 1630 µM.

For `COc1ccc(CS(=O)/C(Cl)=C(/Cl)C(=O)Nc2ccc(OC)nc2)cc1` (configuration not stated), which EC50 is on record?
The EC50 was 3.41 µM.

With `CCOC(=O)N1C/C(=C\c2ccccc2)C(=O)/C(=C/c2ccccc2)C1` as the molecule, how does the EC50 read?
Its EC50 is 1.94 µM.

For `CC(C)c1ccc2c(c1)C1(NN=C(c3ccccc3)S1)C(=O)N2` (configuration not stated), which EC50 is on record?
Its EC50 is 1.42 µM.

For `COc1ccc(NC(=O)/C(Cl)=C(/Cl)S(=O)Cc2ccc(Cl)cc2)cn1` (configuration not stated), which EC50 is on record?
Its EC50 is 0.46 µM.

Which EC50 does the source give for `Cc1cccc2c1c1ccc3c(c1n2C)C(=O)C=CC3=O` here?
Its EC50 is 1.43 µM.

With `COCCNC(=O)/C(C#N)=C/c1cccc(/C=C(\C#N)C(=O)NCCOC)c1` as the molecule, how does the EC50 read?
The EC50 was 0.73 µM.

Which EC50 does the source give for `Cc1ccc2c(c1)c1ccc3c(c1n2C)C(=O)C=CC3=O` here?
The EC50 was 1.83 µM.

Which EC50 does the source give for `CCN(CC)c1ccc(/C=C2\C(=O)c3ccc(C(=O)O)cc3C2=O)cc1` here?
The EC50 was 216 µM (inactive).

Which EC50 does the source give for `Nc1cccc2c1C(=O)N(C(=O)/C=C/c1cccc(Br)c1)C2=O` here?
Its EC50 is 16.5 µM.

With `CCOC(=O)C1=C(c2ccccc2)O/C(=C(/C#N)C(F)(F)F)S1` as the molecule, how does the EC50 read?
Its EC50 is 40.8 µM.

For `CN(C(=O)c1cccc(COc2ccc(Cl)cc2Cl)c1)c1ccccc1`, which EC50 is on record?
The EC50 was 15.6 µM (inactive).

Which EC50 does the source give for `CN(C)c1nc(=NCc2ccco2)ss1` here?
The EC50 was 0.1 µM.

For `CN(C)C(=S)SSC(=S)N(C)C`, which EC50 is on record?
Its EC50 is 0.08 µM.

With `C=C1C(=O)O[C@@H]2C[C@@H](C)[C@@H]3C=CC(=O)[C@@]3(C)[C@@H](O)[C@H]12` as the molecule, how does the EC50 read?
The EC50 was 1.11 µM.

Which EC50 does the source give for `CC(C)c1ccc(OCc2cccc(C(=O)N/N=C/c3cccnc3)c2)cc1` here?
The EC50 was 200 µM (inactive).

Which EC50 does the source give for `COc1cccc(OC)c1C(=O)NNC(=O)c1cccc(COc2ccc3c(c2)CCC3)c1` here?
Its EC50 is 562 µM (inactive).

Which EC50 does the source give for `Cc1cc(C)nc(S/C=C/C(=O)c2ccc(F)cc2)n1` here?
Its EC50 is 2.67 µM.
